Results from ChEMBL document CHEMBL4229342, “Synthesis of novel proxyphylline derivatives with dual Anti-Candida albicans and anticancer activity” (Eur J Med Chem, 2018).

Key:
Assay type in all cases: functional
CCRF-CEM [1] = experiment: Antiproliferative activity against human CCRF-CEM cells assessed as cell viability at 25 uM after 72 hrs by MTT assay; settings: read-out: Activity
How it was run: (§1)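 MTT viability assay in CCRF-CEM and MCF-7 cells after 72 h exposure at 25, 50, 100 and 200 µM. Results are relative to control cells without inhibitor in 0.5% DMSO. Done in triplicate; values are means ± SD of three independent experiments.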

CCRF-CEM [2] = experiment: Antiproliferative activity against human CCRF-CEM cells assessed as cell viability at 50 uM after 72 hrs by MTT assay; settings: read-out: Activity; how it was run: as §1
CCRF-CEM [3] = experiment: Antiproliferative activity against human CCRF-CEM cells assessed as cell viability at 100 uM after 72 hrs by MTT assay; settings: read-out: Activity; how it was run: as §1
CCRF-CEM [4] = experiment: Antiproliferative activity against human CCRF-CEM cells assessed as cell viability at 200 uM after 72 hrs by MTT assay; settings: read-out: Activity; how it was run: as §1
MCF7 [5] = experiment: Antiproliferative activity against human MCF7 cells assessed as cell viability at 25 uM after 72 hrs by MTT assay; settings: MCF7, 72 h, read-out: Activity; how it was run: as §1
MCF7 [6] = experiment: Antiproliferative activity against human MCF7 cells assessed as cell viability at 50 uM after 72 hrs by MTT assay; settings: MCF7, 72 h, read-out: Activity; how it was run: as §1
MCF7 [7] = experiment: Antiproliferative activity against human MCF7 cells assessed as cell viability at 100 uM after 72 hrs by MTT assay; settings: MCF7, 72 h, read-out: Activity; how it was run: as §1
MCF7 [8] = experiment: Antiproliferative activity against human MCF7 cells assessed as cell viability at 200 uM after 72 hrs by MTT assay; settings: MCF7, 72 h, read-out: Activity; how it was run: as §1
Candida albicans [9] = experiment: Growth inhibition of Candida albicans ATCC 90028 at 16 ug/ml incubated for 18 hrs at 35 degC by broth microdilution method relative to control; settings: ATCC 90028, 18 h, read-out: GI
Candida albicans [10] = experiment: Growth inhibition of Candida albicans ATCC 90028 at 16 ug/ml incubated for 48 hrs at 35 degC by broth microdilution method relative to control; settings: ATCC 90028, 48 h, read-out: GI
Candida albicans [11] = experiment: Growth inhibition of Candida albicans ATCC 90028 at 8 ug/ml incubated for 18 hrs at 35 degC by broth microdilution method relative to control; settings: ATCC 90028, 18 h, read-out: GI
Candida albicans [12] = experiment: Growth inhibition of Candida albicans ATCC 90028 at 8 ug/ml incubated for 48 hrs at 35 degC by broth microdilution method relative to control; settings: ATCC 90028, 48 h, read-out: GI
Candida albicans [13] = experiment: Growth inhibition of Candida albicans ATCC 90028 at 4 ug/ml incubated for 18 hrs at 35 degC by broth microdilution method relative to control; settings: ATCC 90028, 18 h, read-out: GI
Candida albicans [14] = experiment: Growth inhibition of Candida albicans ATCC 90028 at 8 ug/ml incubated for 4 hrs at 35 degC by broth microdilution method relative to control; settings: ATCC 90028, 4 h, read-out: GI
Candida albicans [15] = experiment: Growth inhibition of Candida albicans ATCC 90028 at 2 ug/ml incubated for 18 hrs at 35 degC by broth microdilution method relative to control; settings: ATCC 90028, 18 h, read-out: GI
Candida albicans [16] = experiment: Growth inhibition of Candida albicans ATCC 90028 at 2 ug/ml incubated for 4 hrs at 35 degC by broth microdilution method relative to control; settings: ATCC 90028, 4 h, read-out: GI
Candida albicans [17] = experiment: Growth inhibition of Candida albicans ATCC 90028 at 1 ug/ml incubated for 18 hrs at 35 degC by broth microdilution method relative to control; settings: ATCC 90028, 18 h, read-out: GI
Candida albicans [18] = experiment: Growth inhibition of Candida albicans ATCC 90028 at 1 ug/ml incubated for 4 hrs at 35 degC by broth microdilution method relative to control; settings: ATCC 90028, 4 h, read-out: GI
Candida albicans [19] = experiment: Growth inhibition of Candida albicans ATCC 90028 at 0.5 ug/ml incubated for 18 hrs at 35 degC by broth microdilution method relative to control; settings: ATCC 90028, 18 h, read-out: GI
Candida albicans [20] = experiment: Growth inhibition of Candida albicans ATCC 90028 at 0.5 ug/ml incubated for 4 hrs at 35 degC by broth microdilution method relative to control; settings: ATCC 90028, 4 h, read-out: GI
Candida albicans [21] = experiment: Growth inhibition of Candida albicans ATCC 90028 at 0.25 ug/ml incubated for 18 hrs at 35 degC by broth microdilution method relative to control; settings: ATCC 90028, 18 h, read-out: GI
Candida albicans [22] = experiment: Growth inhibition of Candida albicans ATCC 90028 at 0.25 ug/ml incubated for 4 hrs at 35 degC by broth microdilution method relative to control; settings: ATCC 90028, 4 h, read-out: GI
Candida albicans [23] = experiment: Growth inhibition of Candida albicans ATCC 90028 at 0.125 ug/ml incubated for 18 hrs at 35 degC by broth microdilution method relative to control; settings: ATCC 90028, 18 h, read-out: GI
Candida albicans [24] = experiment: Growth inhibition of Candida albicans ATCC 90028 at 0.125 ug/ml incubated for 4 hrs at 35 degC by broth microdilution method relative to control; settings: ATCC 90028, 4 h, read-out: GI
Candida albicans [25] = experiment: Growth inhibition of Candida albicans ATCC 90028 at 0.0625 ug/ml incubated for 18 hrs at 35 degC by broth microdilution method relative to control; settings: ATCC 90028, 18 h, read-out: GI
Candida albicans [26] = experiment: Growth inhibition of Candida albicans ATCC 90028 at 0.0625 ug/ml incubated for 4 hrs at 35 degC by broth microdilution method relative to control; settings: ATCC 90028, 4 h, read-out: GI
Candida albicans [27] = experiment: Growth inhibition of Candida albicans ATCC 90028 at 0.0313 ug/ml incubated for 18 hrs at 35 degC by broth microdilution method relative to control; settings: ATCC 90028, 18 h, read-out: GI
Candida albicans [28] = experiment: Growth inhibition of Candida albicans ATCC 90028 at 0.0313 ug/ml incubated for 4 hrs at 35 degC by broth microdilution method relative to control; settings: ATCC 90028, 4 h, read-out: GI
Candida albicans [29] = experiment: Fungicidal activity against Candida albicans ATCC 90028 assessed as log reduction in cell viability at 16 ug/ml after 48 hrs at 35 degC
How it was run: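 MFC assay on C. albicans ATCC 90028 following M27-A3, at the molar equivalent of 16 µg/mL. CFU of treated cells were compared with CFU of the untreated inoculum. Activity is given as lg R = lg CFU/mL control − lg CFU/mL treated, and lg R ≥3 was defined as fungicidal. Values are means of two independent experiments.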

SMILES | viability at 25 µM (CCRF-CEM [1]) [%] | viability at 50 µM (CCRF-CEM [2]) [%] | viability at 100 µM (CCRF-CEM [3]) [%] | viability at 200 µM (CCRF-CEM [4]) [%] | viability at 25 µM (MCF7 [5]) [%] | viability at 50 µM (MCF7 [6]) [%] | viability at 100 µM (MCF7 [7]) [%] | viability at 200 µM (MCF7 [8]) [%] | inhibition of growth at 16 µg/mL (Candida albicans [9]) [%] | inhibition of growth at 16 µg/mL (Candida albicans [10]) [%] | inhibition of growth at 8 µg/mL (Candida albicans [11]) [%] | inhibition of growth at 8 µg/mL (Candida albicans [12]) [%] | inhibition of growth at 4 µg/mL (Candida albicans [13]) [%] | inhibition of growth at 8 µg/mL (Candida albicans [14]) [%] | inhibition of growth at 2 µg/mL (Candida albicans [15]) [%] | inhibition of growth at 2 µg/mL (Candida albicans [16]) [%] | inhibition of growth at 1 µg/mL (Candida albicans [17]) [%] | inhibition of growth at 1 µg/mL (Candida albicans [18]) [%] | inhibition of growth at 0.5 µg/mL (Candida albicans [19]) [%] | inhibition of growth at 0.5 µg/mL (Candida albicans [20]) [%] | other results
CC(Cn1cnc2c1c(=O)n(C)c(=O)n2C)OC(=O)Nc1ccccc1 (stereo not drawn) | 78.9 | 73.1 | 53.5 | 38.5 | 91.9 | 83.6 | 84.7 | 81 | 100 | 99.1 | 99.9 | 99.2 | 99.7 | 99.2 | 100 | 99.4 | 99.9 | 99.3 | 100 | 99.2 | inhibition of growth at 0.25 µg/mL (Candida albicans [21]): 100%; inhibition of growth at 0.25 µg/mL (Candida albicans [22]): 99.2%; inhibition of growth at 0.125 µg/mL (Candida albicans [23]): 100%; inhibition of growth at 0.125 µg/mL (Candida albicans [24]): 99.3%; inhibition of growth at 0.0625 µg/mL (Candida albicans [25]): 100%; inhibition of growth at 0.0625 µg/mL (Candida albicans [26]): 99.3%; inhibition of growth at 0.0313 µg/mL (Candida albicans [27]): 100%; inhibition of growth at 0.0313 µg/mL (Candida albicans [28]): 99.4%; log(activity) (Candida albicans [29]): 0.6
CC(Cn1cnc2c1c(=O)n(C)c(=O)n2C)OC(=O)C(c1ccccc1)c1ccccc1 (stereo not drawn) | 84.8 | 33.1 | 30.5 | 2.5 | 89.5 | 75.2 | 67.3 | 43.5 | 99.9 | 99.1 | 99.9 | 99.1 | 100 | 99.2 | 99.8 | 99.2 | 99.6 | 99.4 | 99.6 | 99.1 | inhibition of growth at 0.25 µg/mL (Candida albicans [21]): 99.3%; inhibition of growth at 0.25 µg/mL (Candida albicans [22]): 99.1%; inhibition of growth at 0.125 µg/mL (Candida albicans [23]): 100%; inhibition of growth at 0.125 µg/mL (Candida albicans [24]): 99.8%; inhibition of growth at 0.0625 µg/mL (Candida albicans [25]): 100%; inhibition of growth at 0.0625 µg/mL (Candida albicans [26]): 99.3%; inhibition of growth at 0.0313 µg/mL (Candida albicans [27]): 100%; inhibition of growth at 0.0313 µg/mL (Candida albicans [28]): 99.9%; log(activity) (Candida albicans [29]): 0.1
